Here are results for one compound from ChEMBL document CHEMBL3745707 (Bioorg Med Chem, 2016).

The structures appear in SMILES notation. Active and inactive are the calls of the source. The calls are words filed in the database; no cut-off is given here. Some results are limits rather than exact numbers.

Series [1] concerns the target Receptor-type tyrosine-protein kinase FLT3 (Homo sapiens, UniProt P36888). Nature of the series: Inhibition of human FLT3 using [EAIYAAPFAKKK] as substrate.
The target of series [2] is Serine/threonine-protein kinase Nek9 (Homo sapiens, UniProt Q8TD19). The series can be described thus: Inhibition of human NEK9 using MBP as substrate.
Series [3] deals with T1, Serine/threonine-protein kinase PLK2 (Homo sapiens, UniProt Q9NYY3).
Target sequence in this assay (Q9NYY3 whole entry, looked up): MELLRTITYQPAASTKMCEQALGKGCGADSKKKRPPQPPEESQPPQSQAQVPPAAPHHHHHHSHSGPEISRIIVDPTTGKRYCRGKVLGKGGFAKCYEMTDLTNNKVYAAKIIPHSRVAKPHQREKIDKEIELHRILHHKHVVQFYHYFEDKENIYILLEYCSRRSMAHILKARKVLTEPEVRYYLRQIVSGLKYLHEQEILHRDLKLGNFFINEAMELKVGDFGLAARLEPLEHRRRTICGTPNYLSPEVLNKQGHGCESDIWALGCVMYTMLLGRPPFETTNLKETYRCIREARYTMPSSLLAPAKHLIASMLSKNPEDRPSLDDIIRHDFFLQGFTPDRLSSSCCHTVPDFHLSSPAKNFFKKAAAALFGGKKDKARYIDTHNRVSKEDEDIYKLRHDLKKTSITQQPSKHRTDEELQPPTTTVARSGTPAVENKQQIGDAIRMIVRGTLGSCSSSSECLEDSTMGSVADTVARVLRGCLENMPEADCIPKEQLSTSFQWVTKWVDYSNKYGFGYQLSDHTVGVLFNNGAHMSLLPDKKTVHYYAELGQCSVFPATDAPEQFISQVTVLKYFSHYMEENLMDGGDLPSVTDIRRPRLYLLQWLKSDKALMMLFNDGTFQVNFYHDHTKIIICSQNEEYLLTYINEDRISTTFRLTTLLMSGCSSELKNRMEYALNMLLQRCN
Series [4] concerns the target T1, Serine/threonine-protein kinase PLK2. Nature of the series: Inhibition of human recombinant PLK2 using recombinant dephosphorylated bovine alpha- casein as substrate after 30 mins by scintillation counting analysis in presence of gamma-32P-ATP.
Target sequence in this assay (Q9NYY3 whole entry): as the sequence (Q9NYY3 whole entry, looked up) above
Series [5] has as its target Serine/threonine-protein kinase Nek1 (Homo sapiens, UniProt Q96PY6). Nature of the series: Inhibition of human NEK1 using MBP as substrate.
Series [6] deals with Serine/threonine-protein kinase Nek2 (Homo sapiens, UniProt P51955). Nature of the series: Inhibition of human NEK2 using MBP as substrate.
Series [7] deals with High affinity nerve growth factor receptor (Homo sapiens, UniProt P04629). Nature of the series: Inhibition of human TRKA using poly[Glu:Tyr] (4:1) as substrate.
For series [8], the target named is Fibroblast growth factor receptor 3 (Homo sapiens, UniProt P22607). Nature of the series: Inhibition of human FGFR3 using poly[Glu:Tyr] (4:1) as substrate.
In series [9] the target is Serine/threonine-protein kinase Nek5 (Homo sapiens, UniProt Q6P3R8). The series can be described thus: Inhibition of human NEK5 using MBP as substrate.
The test system of the next series is U2OS. Nature of the series: Induction of apoptosis in human U2OS cells assessed as increase in caspase 3/7 activity after 24 hrs by caspase Glo assay. In kind it is functional, cell-based. The method, boiled down:
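U2OS cells (DMEM, 10% FBS, 37 °C, 5% CO₂) plated at 1–3 × 10⁴ cells/well, left overnight, then exposed 24 h to increasing concentrations, with DMSO control. Caspase 3/7 activity read by Caspase-Glo luminescence; viability measured in parallel with Cell Titer Blue fluorescence.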

The target of a further series is Tubulin (Bos taurus) (UniProt Q6B856+Q862L2+Q862F3). The series can be described thus: Inhibition of bovine MAP rich tubulin polymerization at 10 uM measured every 2 mins for 30 mins by UV-visible spectrophotometric analysis. In kind it is protein assay. In short, it runs like this: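 MAP-rich bovine tubulin at 1.5 mg/mL in 80 mM PIPES pH 6.9, 1 mM GTP, 0.5 mM EGTA, 2 mM MgCl₂. Briefly preincubated with agent or DMSO, then polymerized at 37 °C in a spectrophotometer. Absorbance recorded every 2 min for 30 min; n = 3.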

Series [10] concerns the target Mitogen-activated protein kinase 14 (Homo sapiens, UniProt Q16539). The series can be described thus: Inhibition of human P38alpha using MBP as substrate.
Series [11] has as its target T1, Serine/threonine-protein kinase PLK2. Nature of the series: Inhibition of human PLK2 using casein as substrate.
Target sequence in this assay (Q9NYY3 whole entry): as the sequence (Q9NYY3 whole entry, looked up) above
Series [12] has as its target Fibroblast growth factor receptor 1 (Homo sapiens, UniProt P11362). The series can be described thus: Inhibition of human FGFR1 using [KKKSPGEYVNIEFG] as substrate.
The target of series [13] is Serine/threonine-protein kinase PLK1 (Homo sapiens) (UniProt P53350).
Series [14] addresses Testis-specific serine/threonine-protein kinase 3 (Homo sapiens, UniProt Q96PN8). The series can be described thus: Inhibition of human TSSK3 using [KKKVSRSGLYRSPSMPENLNRPR] as substrate.
In a further series the test system is Mus musculus. The series can be described thus: Toxicity in NCR nu/nu mouse xenografted with human MDA-MB-231 cells assessed as change in body weight at 75 mg/kg, ip administered alternative day. In kind it is organism-based. To be noted: in vivo.
The target in series [15] is Cyclin-Y/Cyclin-dependent kinase 16 (Homo sapiens, UniProt Q00536). The series can be described thus: Inhibition of human CDK16/cyclin Y using RP protein as substrate. In kind it is protein-complex assay.
Series [16] deals with Glycogen synthase kinase-3 alpha (Homo sapiens, UniProt P49840). Nature of the series: Inhibition of human GSK3alpha using [YRRAAVPPSPSLSRHSSPHQ(pS)EDEEE] as substrate.
For series [17], the target named is Ribosomal protein S6 kinase alpha-1 (Homo sapiens, UniProt Q15418). The series can be described thus: Inhibition of human RSK1 using [KKLNRTLSVA] as substrate.
The target of the next series is Ephrin type-A receptor 6 (Homo sapiens, UniProt Q9UF33). The series can be described thus: Inhibition of human EPHA6 using poly[Glu:Tyr] (4:1) as substrate.
Series [18] addresses TRAF2 and NCK-interacting protein kinase (Homo sapiens, UniProt Q9UKE5). Nature of the series: Inhibition of human TNIK using [RLGRDKYKTLRQIRQ] as substrate.

Receptor-type tyrosine-protein kinase FLT3, sequence (P36888 whole entry): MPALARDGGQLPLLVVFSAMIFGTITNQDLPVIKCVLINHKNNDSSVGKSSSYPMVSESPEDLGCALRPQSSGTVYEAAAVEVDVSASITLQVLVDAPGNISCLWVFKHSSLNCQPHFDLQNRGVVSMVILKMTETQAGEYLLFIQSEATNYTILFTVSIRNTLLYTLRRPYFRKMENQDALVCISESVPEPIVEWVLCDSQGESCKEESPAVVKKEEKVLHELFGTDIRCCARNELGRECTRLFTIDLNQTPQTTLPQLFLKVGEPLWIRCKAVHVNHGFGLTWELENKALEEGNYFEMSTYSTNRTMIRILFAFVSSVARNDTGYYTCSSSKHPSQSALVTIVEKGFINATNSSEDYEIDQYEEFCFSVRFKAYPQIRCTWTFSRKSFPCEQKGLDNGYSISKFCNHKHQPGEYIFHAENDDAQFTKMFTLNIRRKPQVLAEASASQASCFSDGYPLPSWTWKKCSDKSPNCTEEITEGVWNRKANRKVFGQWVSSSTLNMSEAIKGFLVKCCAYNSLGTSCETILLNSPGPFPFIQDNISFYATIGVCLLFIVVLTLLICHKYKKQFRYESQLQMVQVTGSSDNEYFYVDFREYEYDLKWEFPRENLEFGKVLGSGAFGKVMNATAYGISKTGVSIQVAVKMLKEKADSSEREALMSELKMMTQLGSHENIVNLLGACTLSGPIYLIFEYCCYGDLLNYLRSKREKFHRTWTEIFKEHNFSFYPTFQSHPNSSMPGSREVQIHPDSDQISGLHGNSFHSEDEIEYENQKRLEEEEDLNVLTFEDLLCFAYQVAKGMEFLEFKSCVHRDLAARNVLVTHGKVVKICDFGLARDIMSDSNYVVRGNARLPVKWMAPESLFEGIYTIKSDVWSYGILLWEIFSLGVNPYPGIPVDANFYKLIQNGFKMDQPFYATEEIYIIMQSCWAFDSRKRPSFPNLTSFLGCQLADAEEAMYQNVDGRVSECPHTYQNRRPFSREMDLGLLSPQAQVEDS
Serine/threonine-protein kinase PLK1 (Homo sapiens), sequence (P53350 whole entry): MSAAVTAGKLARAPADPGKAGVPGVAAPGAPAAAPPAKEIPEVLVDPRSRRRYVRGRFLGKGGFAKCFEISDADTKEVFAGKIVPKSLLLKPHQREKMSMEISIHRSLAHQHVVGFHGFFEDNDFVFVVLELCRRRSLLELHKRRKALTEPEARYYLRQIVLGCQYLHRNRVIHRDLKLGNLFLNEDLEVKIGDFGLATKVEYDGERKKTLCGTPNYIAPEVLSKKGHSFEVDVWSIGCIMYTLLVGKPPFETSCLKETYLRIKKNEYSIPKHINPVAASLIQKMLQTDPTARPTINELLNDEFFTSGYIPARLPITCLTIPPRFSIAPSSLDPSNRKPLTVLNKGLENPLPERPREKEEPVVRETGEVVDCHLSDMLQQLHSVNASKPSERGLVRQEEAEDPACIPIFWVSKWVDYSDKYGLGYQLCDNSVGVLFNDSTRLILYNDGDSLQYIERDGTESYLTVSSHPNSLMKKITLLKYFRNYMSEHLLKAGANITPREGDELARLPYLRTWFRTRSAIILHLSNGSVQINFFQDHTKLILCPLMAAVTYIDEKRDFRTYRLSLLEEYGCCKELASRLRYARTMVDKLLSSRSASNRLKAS
Serine/threonine-protein kinase Nek1, sequence (Q96PY6 whole entry): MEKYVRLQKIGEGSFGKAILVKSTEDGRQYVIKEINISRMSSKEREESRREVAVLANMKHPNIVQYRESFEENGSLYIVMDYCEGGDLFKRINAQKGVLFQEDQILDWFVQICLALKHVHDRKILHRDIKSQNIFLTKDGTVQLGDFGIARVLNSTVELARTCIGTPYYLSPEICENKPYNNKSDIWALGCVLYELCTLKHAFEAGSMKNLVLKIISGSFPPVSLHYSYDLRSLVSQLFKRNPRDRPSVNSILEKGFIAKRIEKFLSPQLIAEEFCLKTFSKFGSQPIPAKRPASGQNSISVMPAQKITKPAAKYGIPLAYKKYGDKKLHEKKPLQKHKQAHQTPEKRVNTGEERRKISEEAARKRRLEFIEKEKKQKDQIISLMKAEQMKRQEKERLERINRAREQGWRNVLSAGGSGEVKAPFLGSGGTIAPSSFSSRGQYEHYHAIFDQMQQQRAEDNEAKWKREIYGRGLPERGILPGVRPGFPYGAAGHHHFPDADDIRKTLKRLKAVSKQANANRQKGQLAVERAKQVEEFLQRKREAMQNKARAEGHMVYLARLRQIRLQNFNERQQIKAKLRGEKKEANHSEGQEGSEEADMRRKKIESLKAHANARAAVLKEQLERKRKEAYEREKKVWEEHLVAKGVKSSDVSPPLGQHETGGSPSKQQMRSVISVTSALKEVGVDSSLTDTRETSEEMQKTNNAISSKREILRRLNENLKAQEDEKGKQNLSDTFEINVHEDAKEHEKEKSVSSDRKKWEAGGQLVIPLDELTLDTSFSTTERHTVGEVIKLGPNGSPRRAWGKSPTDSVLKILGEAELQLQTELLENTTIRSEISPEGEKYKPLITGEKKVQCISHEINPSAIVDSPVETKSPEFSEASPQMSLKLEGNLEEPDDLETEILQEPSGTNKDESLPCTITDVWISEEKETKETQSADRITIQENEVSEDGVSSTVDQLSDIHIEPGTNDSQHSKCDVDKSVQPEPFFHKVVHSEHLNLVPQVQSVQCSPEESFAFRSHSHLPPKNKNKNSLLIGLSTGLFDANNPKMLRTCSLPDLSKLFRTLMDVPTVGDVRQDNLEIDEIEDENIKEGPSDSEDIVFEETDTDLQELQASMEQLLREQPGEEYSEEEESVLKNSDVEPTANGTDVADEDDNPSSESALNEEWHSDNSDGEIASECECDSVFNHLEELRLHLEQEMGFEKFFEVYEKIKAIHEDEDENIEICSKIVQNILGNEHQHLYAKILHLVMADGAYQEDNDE
High affinity nerve growth factor receptor, sequence (P04629 whole entry): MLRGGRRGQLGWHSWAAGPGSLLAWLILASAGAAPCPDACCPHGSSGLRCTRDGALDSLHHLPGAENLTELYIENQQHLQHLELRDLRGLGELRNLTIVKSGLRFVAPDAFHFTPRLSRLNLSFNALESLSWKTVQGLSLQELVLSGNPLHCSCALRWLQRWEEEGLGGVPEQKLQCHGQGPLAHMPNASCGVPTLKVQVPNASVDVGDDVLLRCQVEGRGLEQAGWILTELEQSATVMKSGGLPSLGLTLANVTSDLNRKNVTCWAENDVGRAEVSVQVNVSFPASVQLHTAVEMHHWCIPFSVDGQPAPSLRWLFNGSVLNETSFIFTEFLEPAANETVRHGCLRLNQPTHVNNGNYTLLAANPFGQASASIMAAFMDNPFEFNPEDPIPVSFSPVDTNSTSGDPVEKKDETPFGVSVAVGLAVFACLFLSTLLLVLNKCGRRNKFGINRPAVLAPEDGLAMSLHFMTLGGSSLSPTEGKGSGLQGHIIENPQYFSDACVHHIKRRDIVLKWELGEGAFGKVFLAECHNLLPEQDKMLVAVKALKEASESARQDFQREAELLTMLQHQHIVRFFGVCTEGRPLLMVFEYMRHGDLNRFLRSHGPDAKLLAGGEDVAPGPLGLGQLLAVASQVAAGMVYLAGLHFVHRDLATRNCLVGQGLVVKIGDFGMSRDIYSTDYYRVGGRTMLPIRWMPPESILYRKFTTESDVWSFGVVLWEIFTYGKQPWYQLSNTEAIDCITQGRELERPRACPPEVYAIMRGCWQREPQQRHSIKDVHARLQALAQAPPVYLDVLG
Mitogen-activated protein kinase 14, sequence (Q16539 whole entry): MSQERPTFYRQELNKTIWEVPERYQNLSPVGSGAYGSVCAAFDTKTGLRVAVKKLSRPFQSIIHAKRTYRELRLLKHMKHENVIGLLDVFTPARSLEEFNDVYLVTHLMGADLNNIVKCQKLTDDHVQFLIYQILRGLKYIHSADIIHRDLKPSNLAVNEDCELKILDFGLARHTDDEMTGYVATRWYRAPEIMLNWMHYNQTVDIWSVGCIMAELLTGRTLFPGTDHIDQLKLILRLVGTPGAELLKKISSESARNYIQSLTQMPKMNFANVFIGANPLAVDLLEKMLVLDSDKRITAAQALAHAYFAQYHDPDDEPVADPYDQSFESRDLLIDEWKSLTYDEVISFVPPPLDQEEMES
Testis-specific serine/threonine-protein kinase 3, sequence (Q96PN8 whole entry): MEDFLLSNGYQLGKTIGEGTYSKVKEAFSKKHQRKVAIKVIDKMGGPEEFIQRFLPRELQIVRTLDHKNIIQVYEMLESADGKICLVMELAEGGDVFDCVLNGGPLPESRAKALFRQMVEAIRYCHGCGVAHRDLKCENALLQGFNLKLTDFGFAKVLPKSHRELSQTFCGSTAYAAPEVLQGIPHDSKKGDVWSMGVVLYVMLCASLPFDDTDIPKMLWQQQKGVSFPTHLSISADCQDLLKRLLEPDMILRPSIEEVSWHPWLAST

As to `Cn1c(=O)c(S(=O)(=O)c2ccc(F)cc2F)cc2cnc(Nc3ccc4[nH]ccc4c3)nc21`, the IC50 (usually the concentration at which inhibition is half-maximal) in series [1] was above 5 µM; in series [2], above 5 µM; in [4], 0.31 µM; in series [5], 0.63 µM; in series [6], 1.83 µM; in [7], above 5 µM. Also, the IC50 in series [8] is above 5 µM; in series [9] it was 4.42 µM; in [10] it was above 10 µM; in series [11], 0.374 µM; in [12], above 5 µM; in series [14] it was above 5 µM. Further, the IC50 in series [15] was above 10 µM; in series [16], above 5 µM; in series [17] it was above 5 µM; on Ephrin type-A receptor 6 it was above 5 µM; in [18], above 5 µM. Moreover, the values for the ΔTm in [3] and in series [13] were 4.1 °C and 0.2 °C, respectively. For the same compound, the Activity entry in the series on U2OS is “Dose-dependent effect”; in the series with Mus musculus it was “Non-toxic”. In addition, on Tubulin (Bos taurus), the inhibition result is “inactive”.
